“And” between values parts separate entries of the source, which are not always exact repeats. Identical values can stand only once.
Columns and labels:
[1] = Solubility was determined; assay type: physicochemical
P388 [2] = assay: (§1) Antitumor activity in P-388 lymphocytic leukemia system at 200 mg/kg dose levels per injection.; assay type: functional, Mus musculus
Method in brief: (§2)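 P-388 leukemia in animals, Q01D×09 schedule: dose given daily for 9 days, in mg/kg per injection. Read-outs are survivors on day 4 (live/total animals), body-weight difference test minus control (g), and % T/C (median lifetime of treated ÷ median lifetime of controls × 100). Some compounds were tested in independent runs at different times.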

P388 [3] = assay: (§3) Antitumor activity in P-388 lymphocytic leukemia system at 100 mg/kg dose levels per injection.; assay type: functional, Mus musculus; method in brief: as §2
P388 [4] = assay: as §3; assay type: functional, Mus musculus; remark: listed apart in the source
Method in brief: (§4)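 P-388 leukemia in vivo, dosed Q01D×09 (one injection daily for 9 days, mg/kg per injection). Activity is %T/C, the median lifetime of treated animals divided by that of controls, ×100. Live animals on day 4 were counted against the total (survivors day 4). Repeat tests were done independently at different times.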

P388 [5] = assay: Compound was tested for antitumor activity in P-388 lymphocytic leukemia system at 400 mg/kg dose levels per injection; 3/6; assay type: functional, Mus musculus; method in brief: as §2
P388 [6] = assay: (§5) Antitumor activity in P-388 lymphocytic leukemia system at 50 mg/kg dose levels per injection.; assay type: functional, Mus musculus; method in brief: as §2
P388 [7] = assay: Antitumor activity in P-388 lymphocytic leukemia system and the difference in body weight was calculated at 200 mg/kg dose levels per injection.; assay type: functional, Mus musculus
P388 [8] = assay: Compound was tested for antitumor activity in P-388 lymphocytic leukemia system and the difference in body weight was calculated at 400 mg/kg dose levels per injection; assay type: functional, Mus musculus
P388 [9] = assay: Antitumor activity in P-388 lymphocytic leukemia system and the difference in body weight was calculated at 50 mg/kg dose levels per injection.; assay type: functional, Mus musculus
P388 [10] = assay: as §1; assay type: functional, Mus musculus; method in brief: as §4; remark: listed apart in the source
P388 [11] = assay: Compound was tested for antitumor activity in P-388 lymphocytic leukemia system at 400 mg/kg dose levels per injection; Toxic; assay type: functional, organism-based; parameters: dose 400 mg/kg; details: Mus musculus; method in brief: as §4
P388 [12] = assay: as §5; assay type: functional, Mus musculus; method in brief: as §4; remark: listed apart in the source
P388 [13] = assay: Compound was tested for antitumor activity in P-388 lymphocytic leukemia system at 400 mg/kg dose levels per injection; 6/6; assay type: functional, Mus musculus; method in brief: as §2
P388 [14] = assay: Compound was tested for antitumor activity in P-388 lymphocytic leukemia system. at 400 mg/kg dose levels per injection; assay type: functional, Mus musculus; method in brief: as §4
P388 [15] = assay: Compound was tested for antitumor activity in P-388 lymphocytic leukemia system at 200 mg/kg dose levels per injection; 5/6; assay type: functional, Mus musculus; method in brief: as §2
P388 [16] = assay: Compound was tested for antitumor activity in P-388 lymphocytic leukemia system at 166.7 mg/kg dose levels per injection; 3/6; assay type: functional, Mus musculus; method in brief: as §2
P388 [17] = assay: Antitumor activity in P-388 lymphocytic leukemia system at 25 mg/kg dose levels per injection.; assay type: functional, Mus musculus; method in brief: as §2
P388 [18] = assay: Compound was tested for antitumor activity in P-388 lymphocytic leukemia system at 30 mg/kg dose levels per injection; 6/6; assay type: functional, Mus musculus; method in brief: as §2
P388 [19] = assay: Compound was tested for antitumor activity in P-388 lymphocytic leukemia system at 50 mg/kg dose levels per injection; 5/6; assay type: functional, Mus musculus; method in brief: as §2
P388 [20] = assay: Compound was tested for antitumor activity in P-388 lymphocytic leukemia system at 60 mg/kg dose levels per injection; 6/6; assay type: functional, Mus musculus; method in brief: as §2
P388 [21] = assay: Antitumor activity in P-388 lymphocytic leukemia system and the difference in body weight calculated at 100 mg/kg dose levels per injection.; assay type: functional, Mus musculus; details: 100 mg/kg
P388 [22] = assay: Compound was tested for antitumor activity in P-388 lymphocytic leukemia system and the difference in body weight was calculated at 166.7 mg/kg dose levels per injection; assay type: functional, Mus musculus
P388 [23] = assay: Antitumor activity in P-388 lymphocytic leukemia system and the difference in body weight was calculated at 25 mg/kg dose levels per injection.; assay type: functional, Mus musculus
P388 [24] = assay: Compound was tested for antitumor activity in P-388 lymphocytic leukemia system and the difference in body weight was calculated at 30 mg/kg dose levels per injection; assay type: functional, Mus musculus
P388 [25] = assay: Compound was tested for antitumor activity in P-388 lymphocytic leukemia system at 25 mg/kg dose levels per injection; assay type: functional, Mus musculus; method in brief: as §4
P388 [26] = assay: Compound was tested for antitumor activity in P-388 lymphocytic leukemia system at 30 mg/kg dose levels per injection; assay type: functional, Mus musculus; method in brief: as §4
P388 [27] = assay: Compound was tested for antitumor activity in P-388 lymphocytic leukemia system at 60 mg/kg dose levels per injection; assay type: functional, Mus musculus; method in brief: as §4
P388 [28] = assay: Compound was tested for antitumor activity in P-388 lymphocytic leukemia system and the difference in body weight was calculated at 60 mg/kg dose levels per injection; assay type: functional, Mus musculus
P388 [29] = assay: Antitumor activity in P-388 lymphocytic leukemia system at 25 mg/kg dose levels per injection; assay type: functional, Mus musculus; method in brief: as §4
[30] = Solubility was determined; INS= less than 0.1; assay type: physicochemical
P388 [31] = assay: Compound was tested for antitumor activity in P-388 lymphocytic leukemia system at 100 mg/kg dose levels per injection; 5/6; assay type: functional, Mus musculus; method in brief: as §2
P388 [32] = assay: Compound was tested for antitumor activity in P-388 lymphocytic leukemia system at 25 mg/kg dose levels per injection; 6/6; assay type: functional, Mus musculus; method in brief: as §2
P388 [33] = assay: Compound was tested for antitumor activity in P-388 lymphocytic leukemia system at 200 mg/kg dose levels per injection; assay type: functional, Mus musculus; method in brief: as §4
P388 [34] = assay: Compound was tested for antitumor activity in P-388 lymphocytic leukemia system at 400 mg/kg dose levels per injection; assay type: functional, Mus musculus; method in brief: as §4

For CN1CCN(CN2C(=O)C3C4C=CC(C3C2=O)C2C(=O)N(CN3CCN(C)CC3)C(=O)C42)CC1 (stereo unspecified), the Solubility [1] was 2%, the “Survivors at day 4” value (P388 [2]) was 6 and the “Survivors at day 4” value (P388 [3]) was 6. For the same molecule, the T/C (P388 [4]; 100 mg/kg) was 126% and 113%, the “Survivors at day 4” value (P388 [5]) was 3 and the “Survivors at day 4” value (P388 [6]) was 6. The Weight difference (P388 [7]; 200 mg/kg) was -3.1 g and -3.6 g, the Weight difference (P388 [8]) was -6.4 g and the Weight difference (P388 [9]) was 0 g. The T/C (P388 [10]; 200 mg/kg) was 122% and 128%, the T/C (P388 [11]) was “Toxic” and the T/C (P388 [12]) was 108%.
With O=C(O)C1C2C(=O)N(CO)C(=O)C2C(C(=O)O)C2C3C(=O)N(CO)C(=O)C3C12 (stereo unspecified) the “Survivors at day 4” value (P388 [2]) was 6, the “Survivors at day 4” value (P388 [3]) was 6 and the T/C (P388 [4]; 100 mg/kg) was 120% and 107%. For the same molecule, the “Survivors at day 4” value (P388 [13]) was 6, the “Survivors at day 4” value (P388 [6]) was 6 and the Weight difference (P388 [9]; 50 mg/kg) was -0.9 g and -1.2 g. The T/C (P388 [10]; 200 mg/kg) was 114% and 120%, the T/C (P388 [12]; 50 mg/kg) was 92% and 105% and the T/C (P388 [14]; 400 mg/kg) was 129% and 131%.
For CN1CCN(CN2C(=O)C3C4C=CC(C3C2=O)C2C3C(=O)N(CN5CCN(C)CC5)C(=O)C3C42)CC1 (stereo unspecified), the Solubility [1] was 1.5%, the “Survivors at day 4” value (P388 [15]) was 5 and the “Survivors at day 4” value (P388 [3]) was 6. The “Survivors at day 4” value (P388 [16]) was 3, the T/C (P388 [4]; 100 mg/kg) was 200% and 211% and the “Survivors at day 4” value (P388 [17]) was 6. For the same molecule, the “Survivors at day 4” value (P388 [18]) was 6, the “Survivors at day 4” value (P388 [19]) was 5 and the “Survivors at day 4” value (P388 [20]) was 6. The Weight difference (P388 [21]) was -3.7 g and -4.9 g, the Weight difference (P388 [22]) was -5.1 g and the Weight difference (P388 [7]) was -9 g. The Weight difference (P388 [23]) was -0.6 g, the Weight difference (P388 [24]) was -0.2 g and the Weight difference (P388 [9]) was -1.3 g. It also gave a T/C (P388 [25]) of 99%, a T/C (P388 [26]) of 116% and a T/C (P388 [12]) of 106%. For the same molecule, the T/C (P388 [27]) was 165% and the Weight difference (P388 [28]) was -3.1 g.
In the case of O=C1C2C3C=CC(C2C(=O)N1CO)C1C(=O)N(CO)C(=O)C31 (stereo unspecified), the Solubility [1] is reported as 0.5%, the “Survivors at day 4” value (P388 [2]) is reported as 6 and the “Survivors at day 4” value (P388 [3]) is reported as 6. For the same molecule, the T/C (P388 [4]; 100 mg/kg) was 144% and 137%, the “Survivors at day 4” value (P388 [17]) was 6 and the “Survivors at day 4” value (P388 [6]) was 6. For the same molecule, the Weight difference (P388 [21]) was -3.9 g and -4 g, the Weight difference (P388 [7]; 200 mg/kg) was -3.4 g and -4.1 g and the Weight difference (P388 [9]; 50 mg/kg) was -2.5 g and -1.8 g. The T/C (P388 [10]; 200 mg/kg) was 160% and 152%, the T/C (P388 [29]; 25 mg/kg) was 114% and 132% and the T/C (P388 [12]; 50 mg/kg) was 127% and 140%.
In the case of O=C1NC(=O)C2C3C=CC(C12)C1C(=O)NC(=O)C31 (stereo unspecified), the Solubility [30] is reported as “Insoluble”, the “Survivors at day 4” value (P388 [15]) is reported as 5 and the “Survivors at day 4” value (P388 [31]) is reported as 5. For the same molecule, the T/C (P388 [4]) was 97%, the Weight difference (P388 [4]) was -2.4 g and the “Survivors at day 4” value (P388 [6]) was 6. For the same molecule, the “Survivors at day 4” value (P388 [32]) was 6, the T/C (P388 [10]) was 92% and the T/C (P388 [29]) was 105%. It also gave a Weight difference (P388 [25]) of -0.7 g, a T/C (P388 [12]) of 100% and a Weight difference (P388 [12]) of -1.1 g. The Weight difference (P388 [33]) was -4.3 g.
In the case of CC1=CC2(C)C3C(=O)NC(=O)C3C1C1(C)C3C(=O)NC(=O)C3C21 (stereo unspecified), the Solubility [30] is reported as “Insoluble”, the “Survivors at day 4” value (P388 [2]) is reported as 6 and the “Survivors at day 4” value (P388 [3]) is reported as 6. The T/C (P388 [4]) was 109%, the Weight difference (P388 [4]) was -1.5 g and the “Survivors at day 4” value (P388 [13]) was 6. For the same molecule, the “Survivors at day 4” value (P388 [6]) was 6, the T/C (P388 [10]) was 97% and the T/C (P388 [12]) was 108%. The Weight difference (P388 [12]) was -0.9 g, the T/C (P388 [14]) was 101% and the Weight difference (P388 [33]) was -1.8 g. For the same molecule, the Weight difference (P388 [34]) was -5.3 g.
For O=C1NC(=O)C2C1C(C(=O)O)C1C3C(=O)NC(=O)C3C1C2C(=O)O (stereo unspecified), the Solubility [30] was “Insoluble”, the “Survivors at day 4” value (P388 [2]) was 6 and the “Survivors at day 4” value (P388 [3]) was 6. For the same molecule, the T/C (P388 [4]) was 97%, the Weight difference (P388 [4]) was -0.7 g and the “Survivors at day 4” value (P388 [13]) was 6. For the same molecule, the “Survivors at day 4” value (P388 [6]) was 6, the T/C (P388 [10]; 200 mg/kg) was 92% and 91% and the T/C (P388 [12]) was 94%. The Weight difference (P388 [12]) was 0 g, the T/C (P388 [34]) was 96% and the Weight difference (P388 [34]) was -0.2 g.

— ChEMBL document CHEMBL1123476, “Synthesis of congeners and prodrugs of the benzene maleimide photoadduct mitindomide as potential antitumor agents. 2” (J Med Chem, 1986)
